Values after ≈ are worked out from the molar mass of the structure shown.
What was measured:
Tobacco mosaic virus [1] = experiment: Antiviral activity against Tobacco mosaic virus (TMV) inoculated in Nicotiana tabacum cv. K326 leaves assessed as inhibition of virus multiplication at 25 degC measured after 48 hr by indirect ELISA/leaf-disk method; type: functional, organism-based
How it was run: (§1)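 N. tabacum cv. K326 leaves mechanically inoculated with TMV at 10 µg/mL. After 7 h, 10-mm disks were floated on compound solutions (DMSO, diluted with water) for 48 h at 25 ± 1 °C. Solvent-only and healthy-leaf disks were controls; six repetitions. Ground disks were assayed by indirect ELISA (OD405) against an in-plate TMV standard curve. Inhibition was calculated relative to the solvent control.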

Tobacco mosaic virus [2] = experiment: Antiviral activity against Tobacco mosaic virus (TMV) inoculated in Nicotiana tabacum cv. K326 leaves assessed as inhibition of virus multiplication at 0.025 mg/ml at 25 degC measured after 48 hr by indirect ELISA/leaf-disk method; type: functional; how it was run: as §1
Tobacco mosaic virus [3] = experiment: Antiviral activity against Tobacco mosaic virus (TMV) inoculated in Nicotiana tabacum cv. K326 leaves assessed as inhibition of virus multiplication at 0.05 mg/ml at 25 degC measured after 48 hr by indirect ELISA/leaf-disk method; type: functional; how it was run: as §1
Tobacco mosaic virus [4] = experiment: Antiviral activity against Tobacco mosaic virus (TMV) inoculated in Nicotiana tabacum cv. K326 leaves assessed as inhibition of virus multiplication at 0.1 mg/ml at 25 degC measured after 48 hr by indirect ELISA/leaf-disk method; type: functional; how it was run: as §1
Tobacco mosaic virus [5] = experiment: Antiviral activity against Tobacco mosaic virus (TMV) inoculated in Nicotiana tabacum cv. K326 leaves assessed as inhibition of virus multiplication at 0.2 mg/ml at 25 degC measured after 48 hr by indirect ELISA/leaf-disk method; type: functional; how it was run: as §1
Tobacco mosaic virus [6] = experiment: Antiviral activity against Tobacco mosaic virus (TMV) inoculated in Nicotiana tabacum cv. K326 leaves assessed as inhibition of virus multiplication at 0.4 mg/ml at 25 degC measured after 48 hr by indirect ELISA/leaf-disk method; type: functional; how it was run: as §1

Row | EC50 (Tobacco mosaic virus [1]) [µg/mL] | Compound | inhibition at 25 µg/mL (Tobacco mosaic virus [2]) [%] | inhibition at 50 µg/mL (Tobacco mosaic virus [3]) [%] | inhibition at 100 µg/mL (Tobacco mosaic virus [4]) [%] | inhibition at 200 µg/mL (Tobacco mosaic virus [5]) [%] | inhibition at 400 µg/mL (Tobacco mosaic virus [6]) [%]
1 | 85 (≈ 109 µM) | CC1(C)CC[C@]2(C(=O)O[C@@H]3O[C@H](CO)[C@@H](O)[C@H](O)[C@H]3O)CC[C@]3(C)C(=CC[C@@H]4[C@@]5(C)CC[C@H](O[C@@H]6OC[C@@H](O)[C@H](O)[C@H]6O)[C@@](C)(CO)[C@@H]5CC[C@]43C)[C@@H]2[C@@H]1O [OBLONGANOSIDE M] | 5.2 | 32.7 | 61.5 | 78.5 | 85.3
2 |  | C[C@@H]1CC[C@]2(C(=O)O[C@@H]3O[C@H](CO)[C@@H](O)[C@H](O)[C@H]3O)CC[C@]3(C)C(=CC[C@@H]4[C@@]5(C)CC[C@H](O)[C@@](C)(CO)[C@@H]5CC[C@]43C)[C@@H]2[C@]1(C)O [PEDUNCULOSIDE] |  |  |  | 41.5 | 
3 | 76 (≈ 99.1 µM) | CC1(C)CC[C@]2(C(=O)O[C@@H]3O[C@H](CO)[C@@H](O)[C@H](O)[C@H]3O)CC[C@]3(C)C(=CC[C@@H]4[C@@]5(C)CC[C@H](O[C@@H]6OC[C@@H](O)[C@H](O)[C@H]6O)C(C)(C)[C@@H]5CC[C@]43C)[C@@H]2[C@@H]1O [OBLONGANOSIDE K] | 13.1 | 31.4 | 63.9 | 85.7 | 88.5
4 |  | C[C@@H]1CC[C@]2(C(=O)O[C@@H]3O[C@H](CO)[C@@H](O)[C@H](O)[C@H]3O)CC[C@]3(C)C(=CC[C@@H]4[C@@]5(C)CC[C@H](O[C@@H]6OC[C@@H](O)[C@H](O)[C@H]6O)[C@@](C)(CO)[C@@H]5CC[C@]43C)[C@@H]2[C@]1(C)O [OBLONGANOSIDE I] |  |  |  | 31.7 | 
5 |  | C[C@@H]1CC[C@]2(C(=O)O[C@@H]3O[C@H](CO)[C@@H](O)[C@H](O)[C@H]3O)CC[C@]3(C)C(=CC[C@@H]4[C@@]5(C)CC[C@H](O)C(C)(C)[C@@H]5CC[C@]43C)[C@@H]2[C@]1(C)O |  |  |  | 27 | 
6 |  | C[C@@H]1CC[C@]2(C(=O)O[C@@H]3O[C@H](CO)[C@@H](O)[C@H](O)[C@H]3O)CC[C@]3(C)C(=CC[C@@H]4[C@@]5(C)CC[C@@H]6O[C@H](CO)OC[C@@]6(C)[C@@H]5CC[C@]43C)[C@@H]2[C@]1(C)O [OBLONGANOSIDE J] |  |  |  | 28.1 | 
7 |  | C[C@@H]1CC[C@]2(C(=O)O[C@@H]3O[C@H](CO)[C@@H](O)[C@H](O)[C@H]3O)CC[C@]3(C)C(=CC[C@@H]4[C@@]5(C)CC[C@H](O[C@@H]6OC[C@@H](O)[C@H](O)[C@H]6O)C(C)(C)[C@@H]5CC[C@]43C)[C@@H]2[C@]1(C)O [OBLONGANOSIDE H] |  |  |  | 37.4 | 
8 | 80 (≈ 126 µM) | CC1(C)CC[C@]2(C(=O)O[C@@H]3O[C@H](CO)[C@@H](O)[C@H](O)[C@H]3O)CC[C@]3(C)C(=CC[C@@H]4[C@@]5(C)CC[C@H](O)C(C)(C)[C@@H]5CC[C@]43C)[C@@H]2[C@@H]1O | 7.6 | 25.3 | 65.7 | 84.5 | 89.2
9 |  | CC1(C)[C@@H](O[C@@H]2OC[C@@H](O)[C@H](O)[C@H]2O)CC[C@]2(C)[C@H]3CC=C4[C@@H]5C[C@](C)(CO)CC[C@]5(C(=O)O[C@@H]5O[C@H](CO)[C@@H](O)[C@H](O)[C@H]5O)CC[C@@]4(C)[C@]3(C)CC[C@@H]12 [OBLONGANOSIDE L] |  |  |  | 46.9 | 
10 |  | C[C@@H]1CC[C@]2(C(=O)O[C@@H]3O[C@H](CO)[C@@H](O)[C@H](O)[C@H]3O)CC[C@]3(C)C(=CC[C@@H]4[C@@]5(C)C[C@@H](O)[C@H](O)[C@@](C)(CO)[C@@H]5CC[C@]43C)[C@@H]2[C@]1(C)O [NIGAICHIGOSIDE F1] |  |  |  | 24.9 | 
